Source: ChEMBL document CHEMBL1129970, “Biologically active conformer of the effector region of human C5a and modulatory effects of N-terminal receptor binding determinants on activity” (J Med Chem, 1997)
Peptide text beside a SMILES is read from it.

Columns and labels:
[1] = species: Homo sapiens; assay: Tested for the ability to stimulate beta-glucuronidase release from human polymorphonuclear cells (PMN) (n=5); type: functional
How it was run: (§1)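 Human PMNs pretreated with cytochalasin B (5 μg/mL, 10 min, 37 °C), then 10⁶ cells stimulated for 60 min at 37 °C. β-Glucuronidase in the supernatant is assayed with 0.01 M p-nitrophenyl β-D-glucuronide (0.1 M acetate, pH 4, 18 h) in triplicate. Reaction stopped with glycine pH 10 and read at 415 nm. pD2 is taken from dose–response curves against the C5a EC50. Efficacy is given relative to C5a maximum (100%).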

[2] = Selectivity of peptide was determined from antilog[pD2(fetal artery)-pD2 (PMN enzyme release)] (n=35); type: functional
How it was run: (§2)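 Selectivity = antilog[pD2(fetal artery) − pD2(PMN β-glucuronidase release)]. pD2 values come from full dose–response curves in each assay, each generated alongside C5a.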

[3] = species: Homo sapiens; assay: Relative potency of peptide for human fetal artery was determined; type: functional
How it was run: (§3)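 Human fetal artery smooth muscle contraction; full dose–response curves for recombinant human C5a or each peptide in the same tissue preparation. EC50 is the concentration giving 50% of the maximal response, read relative to the C5a maximum. pD2 = −log EC50 (M), averaged per peptide ± SE. Log potency ratio pD2(C5a) − pD2(peptide) is computed within each experiment. Relative potency = antilog(−Δ) × 100.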

[4] = species: Homo sapiens; assay: Log potency ratio [pD2(C5a)-pD2(peptide)] was determined in human fetal artery; type: functional; how it was run: as §3
[5] = species: Homo sapiens; assay: Effective concentration to induce smooth muscle contraction in human fetal artery; type: functional; details: Muscle tissue; how it was run: as §3
[6] = species: Homo sapiens; assay: Log potency ratio [pD2(C5a)-pD2(peptide)] was determined in human polymorphonuclear cells (PMN) (n=5); type: functional; how it was run: as §1
[7] = species: Homo sapiens; assay: Relative affinity for PMN receptor (n=3); type: functional
How it was run: (§4)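 Competition binding on freshly isolated intact human PMNs (0.25 × 10⁶) with 20 pM [¹²⁵I]C5a plus unlabeled C5a or peptide. Buffer is 50 mM HEPES, 1 mM CaCl₂, 5 mM MgCl₂, 0.5% BSA. Incubation 60 min at 4 °C, then filtration, ice-cold washes and gamma counting, triplicates. Nonspecific binding defined with 1 mM peptide or 100 nM C5a. Relative affinity = antilog[−(log IC50 C5a − log IC50 peptide)] × 100. The potency/binding ratio is EC50 divided by the binding IC50.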

[8] = species: Homo sapiens; assay: Tested for inhibition of binding of [125I]-C5a to intact human polymorphonuclear cells (PMN) (n=3); type: functional; how it was run: as §4
[9] = species: Homo sapiens; assay: Maximum efficacy relative to C5a (100%) for human polymorphonuclear cells (PMN) was determined (n=5); type: functional; how it was run: as §1
[10] = species: Homo sapiens; assay: Spasmogenic activity was measured by the ability to induce smooth muscle contraction in human fetal artery; type: functional, Muscle tissue; how it was run: as §3
[11] = species: Homo sapiens; assay: Relative potency of peptide to stimulate beta-glucuronidase release from human polymorphonuclear cells (PMN) (n=5); type: functional; how it was run: as §1
[12] = species: Homo sapiens; assay: Effective concentration to stimulate beta-glucuronidase release from human polymorphonuclear cells (PMN) (n=5); type: functional; how it was run: as §1
[13] = (§5) Ratio of concentration agonist potency (EC50) to concentration inhibiting [125I]C5a binding (n=3); how it was run: as §4
[14] = species: Homo sapiens; assay: Tested for the ability to stimulate beta-glucuronidase release from human polymorphonuclear cells (PMN) (n=4); type: functional; how it was run: as §1
[15] = species: Homo sapiens; assay: Relative potency of peptide to stimulate beta-glucuronidase release from human polymorphonuclear cells (PMN) (n=4); type: functional; how it was run: as §1
[16] = species: Homo sapiens; assay: Log potency ratio [pD2(C5a)-pD2(peptide)] was determined for human polymorphonuclear cells (PMN) (n=4); type: functional; how it was run: as §1
[17] = species: Homo sapiens; assay: Selectivity of peptide was determined from antilog[pD2(fetal artery)-pD2 (PMN enzyme release)] (n=10); type: functional; how it was run: as §2
[18] = species: Homo sapiens; assay: Log potency ratio [log IC50(C5a)-log IC50(peptide)] was determined in human polymorphonuclear cells (PMN) (n=3); type: functional; how it was run: as §4
[19] = species: Homo sapiens; assay: as §5; type: functional; how it was run: as §4
[20] = species: Homo sapiens; assay: Maximum efficacy relative to C5a (100%) for human polymorphonuclear cells (PMN) was determined (n=4); type: functional; how it was run: as §1
[21] = Selectivity of peptide was determined from antilog[pD2(fetal artery)-pD2 (PMN enzyme release)] (n=12); type: functional; how it was run: as §2
[22] = species: Homo sapiens; assay: Maximum efficacy relative to C5a (100%) for human polymorphonuclear cells (PMN) was determined (n=3); type: functional; how it was run: as §1
[23] = species: Homo sapiens; assay: Tested for the ability to stimulate beta-glucuronidase release from human polymorphonuclear cells (PMN) (n=3); type: functional; how it was run: as §1
[24] = species: Homo sapiens; assay: Relative potency of peptide to stimulate beta-glucuronidase release from human polymorphonuclear cells (PMN) (n=3); type: functional; how it was run: as §1
[25] = species: Homo sapiens; assay: Log potency ratio [pD2(C5a)-pD2(peptide)] was determined in human polymorphonuclear cells (PMN) (n=3); type: functional; how it was run: as §1
[26] = species: Homo sapiens; assay: Relative potency of peptide to stimulate beta-glucuronidase release from human polymorphonuclear cells (PMN) (n=6); type: functional; how it was run: as §1
[27] = species: Homo sapiens; assay: Maximum efficacy relative to C5a (100%) for human polymorphonuclear cells (PMN) was determined (n=6); type: functional; how it was run: as §1
[28] = species: Homo sapiens; assay: Log potency ratio [pD2(C5a)-pD2(peptide)] was determined in human polymorphonuclear cells (PMN) (n=6); type: functional; how it was run: as §1
[29] = species: Homo sapiens; assay: Tested for the ability to stimulate beta-glucuronidase release from human polymorphonuclear cells (PMN) (n=6); type: functional; how it was run: as §1
[30] = species: Homo sapiens; assay: Tested for inhibition of binding of [125I]C5a to intact human polymorphonuclear cells (PMN) (n=3); type: functional; how it was run: as §4
[31] = species: Homo sapiens; assay: Selectivity of peptide was determined from antilog [pD2(fetal artery)-pD2 (PMN enzyme release)] (n=28); type: functional; how it was run: as §2
[32] = species: Homo sapiens; assay: Effective concentration to stimulate beta-glucuronidase release from human polymorphonuclear cells (PMN) (n=6); type: functional; how it was run: as §1
[33] = species: Homo sapiens; assay: Effective concentration to stimulate beta-glucuronidase release from human polymorphonuclear cells (PMN) (n=3); type: functional; how it was run: as §1
[34] = Selectivity of peptide was determined from antilog[pD2(fetal artery)-pD2 (PMN enzyme release)] (n=8); type: functional; how it was run: as §2
[35] = species: Homo sapiens; assay: Log potency ratio [pD2(C5a)-pD2(peptide)] was determined in human polymorphonuclear cells (PMN) (n=4); type: functional; how it was run: as §1
[36] = Selectivity of peptide was determined from antilog[pD2(fetal artery)-pD2 (PMN enzyme release)] (n=7); type: functional; how it was run: as §2

| Compound | Potency [3] | Mean log concentration ratio [4] | EC50 [5] | C5a affinity [7] | pD2 [10] | pD2 [14] | Potency [15] | C5a max [20] | further results |
| --- | --- | --- | --- | --- | --- | --- | --- | --- | --- |
| CSCC[C@H](NC(=O)[C@H](CC(=O)O)NC(=O)[C@H](CCCCN)NC(=O)[C@H](Cc1ccccc1)NC(=O)[C@H](CO)NC(=O)[C@@H](N)Cc1ccc(O)cc1)C(=O)N[C@@H](CCC(N)=O)C(=O)N[C@@H](CC(C)C)C(=O)NCC(=O)N[C@@H](CCCN=C(N)N)C(=O)O (H-YSFKDMQLGR-OH) | 0.1% | 3 | 9.6 µM | 0.022% | 4.96 |  |  |  | pD2 [1]: 4.04; Selectivity [2]: 8.3; Mean log concentration ratio [6]: 3.42; IC50 [8]: 1.3 µM; C5a max [9]: 87%; Potency [11]: 0.04%; EC50 [12]: 92 µM; Ratio [13]: 72 |
| CSCC[C@H](NC(=O)[C@@H]1CCCN1C(=O)[C@H](CCCCN)NC(=O)[C@H](Cc1ccccc1)NC(=O)[C@H](CO)NC(=O)[C@H](Cc1ccc(O)cc1)NC(=O)CCCCCN)C(=O)N1CCC[C@H]1C(=O)N[C@@H](CC(C)C)C(=O)N[C@H](C)C(=O)N[C@@H](CCCN=C(N)N)C(=O)O | 16% | 0.79 |  | 0.005% | 7.16 | 5.51 | 1.2% | 180% | Mean log concentration ratio [16]: 1.9; Selectivity [17]: 45; Mean log concentration ratio [18]: 4.33; Ratio [19]: 0.6 |
| CSCC[C@H](NC(=O)[C@@H]1CCCN1C(=O)[C@H](CCCCN)NC(=O)[C@H](Cc1ccccc1)NC(=O)[C@H](CO)NC(=O)[C@H](Cc1ccc(O)cc1)NC(=O)CCCCCNC(=O)[C@@H](N)CCCCN)C(=O)N1CCC[C@H]1C(=O)N[C@@H](CC(C)C)C(=O)N[C@H](C)C(=O)N[C@@H](CCCN=C(N)N)C(=O)O [listing 1 of 2 here] | 14% | 0.84 |  |  | 7.14 |  |  |  | Selectivity [21]: 59; C5a max [22]: 145%; pD2 [23]: 5.37; Potency [24]: 1.2%; Mean log concentration ratio [25]: 1.93 |
| CSCC[C@H](NC(=O)[C@H](CC(=O)O)NC(=O)[C@H](CCCCN)NC(=O)[C@H](Cc1ccccc1)NC(=O)[C@H](CO)NC(=O)[C@@H](N)Cc1ccc(O)cc1)C(=O)N1CCC[C@H]1C(=O)N[C@@H](CC(C)C)C(=O)N[C@H](C)C(=O)N[C@@H](CCCN=C(N)N)C(=O)O | 2.2% | 1.66 | 0.5 µM | 0.007% | 6.32 |  |  |  | Potency [26]: 0.04%; C5a max [27]: 174%; Mean log concentration ratio [28]: 3.35; pD2 [29]: 4.14; Mean log concentration ratio [18]: 4.13; IC50 [30]: 3.7 µM; Selectivity [31]: 151; Ratio [19]: 19; EC50 [32]: 72 µM |
| CSCC[C@H](NC(=O)[C@@H]1CCCN1C(=O)[C@H](CCCCN)NC(=O)[C@H](Cc1ccccc1)NC(=O)[C@H](CO)NC(=O)[C@H](Cc1ccc(O)cc1)NC(=O)CCCCCNC(=O)[C@@H](N)CCCCN)C(=O)N1CCC[C@H]1C(=O)N[C@@H](CC(C)C)C(=O)N[C@H](C)C(=O)N[C@@H](CCCN=C(N)N)C(=O)O [listing 2 of 2 here] |  |  | 0.09 µM |  |  |  |  |  | EC50 [33]: 4.3 µM |
| CSCC[C@H](NC(=O)[C@@H]1CCCN1C(=O)[C@H](CCCCN)NC(=O)[C@H](Cc1ccccc1)NC(=O)[C@H](CO)NC(=O)[C@H](Cc1ccc(O)cc1)NC(C)=O)C(=O)N1CCC[C@H]1C(=O)N[C@@H](CC(C)C)C(=O)N[C@H](C)C(=O)N[C@@H](CCCN=C(N)N)C(=O)O | 9.6% | 0.74 |  |  | 6.98 | 5.03 | 0.4% | 148% | Selectivity [34]: 89; Mean log concentration ratio [35]: 2.44 |
| CSCC[C@H](NC(=O)[C@@H]1CCCN1C(=O)[C@H](CCCCN)NC(=O)[C@H](Cc1ccccc1)NC(=O)[C@H](CO)NC(=O)[C@H](Cc1ccc(O)cc1)NC(=O)CCCCCNC(=O)[C@H](Cc1c[nH]c2ccccc12)NC(=O)[C@@H](N)CC(=O)O)C(=O)N1CCC[C@H]1C(=O)N[C@@H](CC(C)C)C(=O)N[C@H](C)C(=O)N[C@@H](CCCN=C(N)N)C(=O)O | 8.5% | 0.91 |  |  | 6.96 | 5.14 | 0.5% | 173% | Selectivity [36]: 66; Mean log concentration ratio [35]: 2.3 |
